From PubChem
An excerpt weighted towards active compounds, which were near 1.7% of everything screened.
ZTA counter – counter-screen for EBNA-1 inhibitors: inhibitors of Epstein-Barr virus ZTA; P03206; inhibition, % at 11 µM; ZTA-DNA binding, fluorescence polarization; actives 0.15% (n = 320,000); in the data active = inhibition above about 33%
EBNA-1 inh – EBNA-1 DNA-binding inhibitors, primary screen, biochemical, fluorescence polarization; inhibition, % at 14.8 µM; actives 0.34% (n = 300,000); in the data active = inhibition above about 28%
UBC13 inh – UBC13 polyubiquitin chain formation inhibitors, primary screen, biochemical, TR-FRET, uHTS; inhibition, % at 20 µM; actives 0.47% (n = 330,000); AID 485273, 2010; in the data active = inhibition above about 45%, passing the limit was not always enough
PREPL inhibitor – PREPL enzyme inhibitors, primary screen, biochemical, fluorescence polarization; recombinant PREPL, fluorescence polarization activity-based probe; Prolyl endopeptidase-like (Homo sapiens), Q4J6C6; inhibition, % at 5.96 µM; AID 2751, 2010; actives 0.68% (n = 320,000);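 note: 0% = enzyme with DMSO and 100% = wells lacking enzyme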
Apaf-1 inh – inhibitors of human Apaf-1 apoptosome, primary screen, biochemical, DEVD-Rh110 fluorescence, uHTS; Apoptotic protease-activating factor 1 (Homo sapiens), O14727; reconstituted apoptosome caspase-3 activity; inhibition, % at 20 µM; actives 0.71% (n = 330,000); AID 489030, 2010; active = inhibition of at least 40% at 20 µM;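 note: plate controls were DMSO wells for no effect and DEVD-CHO caspase inhibitor wells for full effect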
Target sequence (O14727 whole entry, looked up): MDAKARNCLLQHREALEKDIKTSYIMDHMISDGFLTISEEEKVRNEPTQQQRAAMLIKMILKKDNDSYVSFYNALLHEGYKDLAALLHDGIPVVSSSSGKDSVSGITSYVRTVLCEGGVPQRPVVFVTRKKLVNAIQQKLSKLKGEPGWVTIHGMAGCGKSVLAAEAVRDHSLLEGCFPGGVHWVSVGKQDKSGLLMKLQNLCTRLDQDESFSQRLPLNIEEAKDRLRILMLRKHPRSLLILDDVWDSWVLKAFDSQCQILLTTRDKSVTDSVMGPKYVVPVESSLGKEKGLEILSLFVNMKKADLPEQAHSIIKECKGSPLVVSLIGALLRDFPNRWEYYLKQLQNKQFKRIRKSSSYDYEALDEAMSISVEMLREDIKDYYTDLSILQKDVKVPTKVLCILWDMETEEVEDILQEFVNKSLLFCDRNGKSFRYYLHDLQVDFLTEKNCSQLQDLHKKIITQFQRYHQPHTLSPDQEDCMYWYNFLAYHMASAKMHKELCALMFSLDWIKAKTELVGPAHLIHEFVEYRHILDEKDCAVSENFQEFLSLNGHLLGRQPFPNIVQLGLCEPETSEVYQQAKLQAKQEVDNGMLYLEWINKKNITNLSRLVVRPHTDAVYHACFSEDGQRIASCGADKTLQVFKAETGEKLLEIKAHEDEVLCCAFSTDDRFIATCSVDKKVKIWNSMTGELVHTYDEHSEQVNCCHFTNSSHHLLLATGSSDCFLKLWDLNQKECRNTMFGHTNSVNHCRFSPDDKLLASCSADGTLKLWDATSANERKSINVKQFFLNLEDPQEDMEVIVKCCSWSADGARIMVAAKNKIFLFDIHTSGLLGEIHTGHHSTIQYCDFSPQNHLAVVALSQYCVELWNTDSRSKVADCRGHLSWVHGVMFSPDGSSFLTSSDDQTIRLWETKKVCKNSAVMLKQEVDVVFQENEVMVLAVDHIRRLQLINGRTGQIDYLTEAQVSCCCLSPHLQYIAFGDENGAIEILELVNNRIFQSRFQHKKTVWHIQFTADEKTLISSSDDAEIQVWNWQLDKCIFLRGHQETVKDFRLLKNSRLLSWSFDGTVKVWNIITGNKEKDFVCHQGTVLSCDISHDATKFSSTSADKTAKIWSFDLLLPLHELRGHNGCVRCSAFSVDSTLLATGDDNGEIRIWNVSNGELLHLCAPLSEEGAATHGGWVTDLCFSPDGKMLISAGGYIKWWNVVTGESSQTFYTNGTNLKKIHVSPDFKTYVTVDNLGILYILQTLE
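Material: reconstituted apoptosome with Apaf-1, cytochrome c, caspase-9, procaspase-3, dATP / Buffer or medium: pH 7.5 Hepes buffer with CHAPS, BSA, DTT / Also added: cytochrome c with DEVD-Rh110 / Schedule: compound with Apaf-1, dATP, procaspase-3 30 min, then 50 min reaction, room temperature / Technique: rhodamine 110 fluorescence at Ex 480/Em 540 nm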
PREPL inh cf – human PREPL enzyme inhibitors, confirmation, biochemical, fluorescence polarization | shares compounds with PREPL inhibitor | recombinant PREPL, fluorescence polarization activity probe | inhibition, % at 5.96 µM | actives 67% (n = 2,000) | AID 2803, 2010;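 note: 0% = protein with DMSO and 100% = wells lacking protein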
The depositor's hits bear a star; nt = not tested or not shown. Cut-off read from the data, not from the text of the source, unless noted: active = inhibition above about 43%; inactive = the rest.

SMILES	ZTA counter	EBNA-1 inh	UBC13 inh	PREPL inhibitor	Apaf-1 inh	PREPL inh cf
O=C(NCCc1c[nH]c2ccccc12)OCCCCOC(=O)NCCc1c[nH]c2ccccc12	-6	6	45	61*	18	30
Fc1ccc(N2CCN(c3cnc4ccccc4n3)CC2)cc1	10	2	5	45*	12	39
CN(CC(O)COCc1ccccc1F)C1CCCCC1 (stereo not given)	1	-2	-13	44*	-11	22
O=C(C[C@H]1C/C=C\C[C@@H](Cc2ccc(F)cc2)C(=O)OC[C@H]2CCCN2C1=O)N[C@@H](CO)Cc1ccccc1	nt	nt	20	60*	6	51*
CSc1ccc(CN(C)C(=O)c2cc(S(=O)(=O)NCc3ccccc3)ccc2C)cc1	-11	-5	4	5	18	nt
Cc1ccc2oc(-c3cccc(NC(=O)c4ccc(Br)o4)c3)nc2c1	3	0	-10	-15	11	nt
O=C(Nc1nccs1)C1CC(=O)N(CCc2ccccc2)C1 (stereo not given)	nt	nt	-2	nt	-3	nt
COc1ccc2sc(-c3ccc(N(C)C)cc3)c(C#Cc3cncn3C)c2c1	nt	nt	35	46*	31	40
O=C(C1=C[C@@H](c2ccccc2)C[C@@H](OCc2ccc(CO)cc2)O1)N1CCN(Cc2ccc3c(c2)OCO3)CC1	-11	8	15	51*	21	56*
Cc1cc(NC(=O)CSCC(=O)Nc2ccc(Cl)c(C(F)(F)F)c2)no1	-17	2	6	5	-1	nt
CC1CCC(C(C)C)C(OC(=O)Cn2c(-c3ccc(Cl)cc3)[n+](C)c3ccccc32)C1 (stereo not given)	-25	-6	25	43*	15	47*
CC(C)CC1NC(=O)c2cc(Cl)ccc2-n2c1nc1cc(F)ccc1c2=O (stereo not given)	nt	nt	7	3	8	nt
O=C(C1=C[C@@H](c2ccc(C(F)(F)F)cc2)C[C@@H](OCc2ccc(CO)cc2)O1)N1CCOCC1	-4	-8	10	55*	10	48*
Cc1ccccc1OCC(=O)Nc1ccc(N2CCN(C(=O)c3ccco3)CC2)cc1	-7	-12	-8	58*	9	48*
CCN(CC)CCCN1C=C2C(=O)C(C)(OC(=O)C3CCCC3)C(=O)C=C2C=C1c1ccsc1 (stereo not given)	-25	9	-90	43*	30	25
N#Cc1c(Nc2ccccc2)sc(C(=O)c2ccccc2)c1N	-15	-7	0	46*	19	42
O=C(Cc1cccc2ccccc12)Nc1nnc(-c2cccc([N+](=O)[O-])c2)s1	3	-4	-28	46*	10	28
CCCOc1ccc(C(=O)Nc2ccc(S(=O)(=O)Nc3onc(C)c3C)cc2)cc1	10	2	-5	10	1	nt
COc1ccc(C)cc1Nc1n[n+](-c2ccccc2)c(-c2c(OC)ccc3ccccc23)s1	11	10	39	51*	36	40
O=C(O)c1ccc(Cn2c(SCc3cc(=O)n4cc(Br)ccc4n3)nc3ccsc3c2=O)cc1	6	-6	-20	13	5	nt
COc1ccc(OCC(=O)NNc2c3ccccc3nc3ccccc23)cc1	8	-6	-88	44*	8	50*
O=C1OC[C@@H]2CCCN2C(=O)[C@@H](CC(=O)N(CCO)Cc2ccccc2)C/C=C\C[C@H]1Cc1ccc(F)cc1	nt	nt	10	53*	23	40
Oc1ccc(N=Nc2ccccc2-c2nn[nH]n2)c(O)c1	5	-3	-99	51*	12	53*
O=[N+]([O-])c1ccccc1NC(=S)N/N=C/c1ccc(O)c(O)c1	10	1	-3	15	-9	nt
CN(C[C@H](Cc1ccccc1)N(C[C@H](Cc1ccccc1)N(CCC(C)(C)C)N=O)N=O)N=O	-2	9	6	9	19	nt
COc1ccc(Cc2nnc(SCC(=O)NC(C)c3ccccc3)o2)cc1 (stereo not given)	-10	-9	10	14	1	nt
COc1cccc(-n2nnnc2SCC(=O)NCc2ccco2)c1	-16	2	-9	-7	12	nt
O=C(c1ccc(CNc2c(N3CCCC3)c(=O)c2=O)cc1)N1CC=C(c2ccccc2)CC1	-2	-3	2	43*	15	42
